Assay results of several laboratories.
Each line is one published result; the experiments were not run side by side.
ENAH: Protein enabled homolog (ENAH, UniProt Q8N8S7)
DPP4: Dipeptidyl peptidase 4 (DPP4, Homo sapiens, UniProt P27487)
pknB: Serine/threonine-protein kinase PknB (pknB, Mycobacterium tuberculosis, UniProt P9WI81)
1-deoxy-D-xylulose 5-phosphate reductoisomerase: 1-deoxy-D-xylulose 5-phosphate reductoisomerase (Mycobacterium tuberculosis, UniProt P9WNS1)

CC(=O)N[C@@H](CO)C(=O)N[C@@H](Cc1ccccc1)C(=O)N[C@@H](CCC(=O)O)C(=O)N[C@@H](Cc1ccccc1Cl)C(=O)N1CCC[C@H]1C(=O)N1CCC[C@H]1C(=O)N1CCC[C@H]1C(=O)N1CCC[C@H]1C(=O)O has a Kd of 4.6 µM (ENAH; binding, fluorescence).
CN1[C@H]2CC[C@@H]1[C@@H](c1cc(-c3ccccc3)no1)[C@H](OC(c1ccc(F)cc1)c1ccc(F)cc1)C2 gave a Ki of 0.413 µM (Transporter (Slc6a2, Rattus norvegicus, UniProt Q63380); ligand displacement, radioligand; cell membranes).
CC(C)[C@H](N)C(=O)N1CCC[C@H]1C(=O)N[C@H](C(=O)N1CCC[C@H]1C(=O)N[C@H](C(=O)O)[C@@H](C)O)C(C)C gave an IC50 of 131 µM (DPP4; enzyme activity, inhibitor, absorbance; pH 8).
With CC(C)(C)OC(=O)N1CCN(c2ccc(Nc3nccc(-c4ccccc4)n3)cc2C(F)(F)F)CC1 the IC50 was > 20 µM (pknB; enzyme activity, inhibitor).
With CC(C)[C@H](N)C(=O)N1CCC[C@H]1C(=O)N[C@H](C(=O)N1CCC[C@H]1C(=O)NCC(=O)O)C(C)C the IC50 was 84.9 µM (DPP4; enzyme activity, inhibitor, absorbance; pH 8).
CC(=O)N(O)CCC(c1ccc(-c2c(C)noc2C)cc1)P(=O)(O)O (centres unmarked) gave an IC50 of 21.5 µM (1-deoxy-D-xylulose 5-phosphate reductoisomerase; enzyme activity, inhibitor, absorbance; pH 7.5).
For CC(C)[C@H](N)C(=O)N1CCC[C@H]1C(=O)N[C@H](C(=O)N1CCC[C@H]1C(=O)N[C@@H](Cc1ccc(O)cc1)C(=O)O)C(C)C, the IC50 was 80.7 µM (DPP4; enzyme activity, inhibitor, absorbance; pH 8).
CC(=O)N(O)CCC(c1ccc(-c2cccc(C)c2)cc1)P(=O)(O)O (centres unmarked) gave an IC50 of 2.4 µM (1-deoxy-D-xylulose 5-phosphate reductoisomerase; enzyme activity, inhibitor, absorbance; pH 7.5).
The Kd of CC(=O)N[C@@H](CO)C(=O)N[C@@H](Cc1ccccc1)C(=O)N[C@@H](CCC(=O)O)C(=O)N[C@@H](Cc1ccccc1Cl)C(=O)N1CCC[C@H]1C(=O)N1CCC[C@H]1C(=O)N1CCC[C@H]1C(=O)N1CCC[C@H]1C(=O)N[C@H](C(=O)N[C@@H](CCC(=O)O)C(=O)N[C@@H](CC(=O)O)C(=O)N[C@@H](CC(=O)O)C(=O)N[C@@H](CC(C)C)C(N)=O)[C@@H](C)O is reported as 1.43 µM (ENAH; binding, fluorescence).
COc1cccc(-c2ccnc(Nc3ccc(N4CCN(C(=O)OC(C)(C)C)CC4)c(C(F)(F)F)c3)n2)c1 has an IC50 of > 20 µM (pknB; enzyme activity, inhibitor).
With CC(=O)N(O)CCC(c1ccc(-c2ccsc2)cc1)P(=O)(O)O (centres unmarked) the IC50 was 5.7 µM (1-deoxy-D-xylulose 5-phosphate reductoisomerase; enzyme activity, inhibitor, absorbance; pH 7.5).
